The source of these data is ChEMBL document CHEMBL3856222, “Design, structure activity relationship, cytotoxicity and evaluation of antioxidant activity of curcumin derivatives/analogues” (Eur J Med Chem, 2016).

SMILES strings stand for the structures. Counter-ions that a name gives are not always drawn.

Usually IC50 stands for the concentration that gives 50% inhibition.

Test [1] in a line: Antioxidant activity assessed as nitric oxide radical scavenging activity at 10 uM incubated in dark for 20 mins relative to control. It counts as functional.
A short description of test [2]: Antioxidant activity assessed as DPPH free radical scavenging activity at 10 uM incubated in dark for 20 mins relative to control. The class given is functional. The method in brief: (§1)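 Compounds dissolved in DMSO and diluted in 100 mM Tris–HCl (pH 7.4). DPPH (0.1 mM in methanol) added with vigorous shaking, then held in the dark at room temperature for 20 min. Absorbance read at 517 nm with DMSO baseline correction. Compound-free control prepared the same way. Run in triplicate.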
(In general: The DPPH test is a chemical assay of radical scavenging.)

Test [3] in a line: Antioxidant activity assessed as nitric oxide radical scavenging activity at 20 uM incubated in dark for 20 mins relative to control. It counts as functional.
Test [4] can be described thus: Cytotoxicity against human QG56 cells assessed as decrease in cell viability after 48 hrs by MTT assay. The settings on record: QG-56, 48 h. The class given is functional, cell-based. In a few lines:
(§2)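 Cells seeded at 2 x 10^3 per well in MEM with 10% FBS and left to attach for 24 h. Exposed 48 h to 5, 10, 20, 50, 100 and 200 µM (printed µM/mL). Controls got medium with 0.2% DMSO. Duplicate treatments. After PBS wash, MTT (stock 1 mg/mL) added for 4 h at 37 °C. Formazan dissolved in DMSO and OD read at 590 nm.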

The nature of test [5]: Antioxidant activity assessed as DPPH free radical scavenging activity at 20 uM incubated in dark for 20 mins relative to control. The class given is functional. In a few lines:
as §1

Test [6] in a line: Antioxidant activity assessed as DPPH free radical scavenging activity at 50 uM incubated in dark for 20 mins relative to control. The class given is functional. In a few lines: as §1
The nature of test [7]: Antioxidant activity assessed as nitric oxide radical scavenging activity at 2 uM incubated in dark for 20 mins relative to control. It counts as functional.
The nature of test [8]: Antioxidant activity assessed as DPPH free radical scavenging activity at 2 uM incubated in dark for 20 mins relative to control. It counts as functional. In a few lines:
as §1

Test [9] can be described thus: Antioxidant activity assessed as nitric oxide radical scavenging activity at 50 uM incubated in dark for 20 mins relative to control. The class given is functional.
Test [10] is described as follows: Cytotoxicity against human HeLa cells assessed as decrease in cell viability after 48 hrs by MTT assay. The class given is functional, cell-based. The method in brief: as §2
(Tetrazolium dyes change colour on reduction, which living cells bring about.)

The nature of test [11]: Cytotoxicity against human HCT116 cells assessed as decrease in cell viability after 48 hrs by MTT assay. The class given is functional, cell-based. The settings on record: HCT-116, 48 h. In a few lines:
as §2

For the molecule `COc1cc(/C=C/C(=O)C2=C(/C=C/c3ccc(O)c(OC)c3)NC(=O)NC2c2ccc(N(C)C)cc2)ccc1O` (stereo not drawn), the Activity in test [1] was found to be 69.9%; in [2], 37.6%; in test [3], 82.2%; in test [5], 48%; in test [6] it was 56%; in test [7], 28.2%. The Activity worked out at 17.9% in test [8] and 89.2% in test [9]. Moreover, the figures for the IC50 in test [4], in [10] and in [11] were 12.5 µM, 25 µM and 12.5 µM, respectively.
Turning to `COc1cc(/C=C/C(=O)C2=C(/C=C/c3ccc(O)c(OC)c3)NC(=S)NC2c2ccccc2O)ccc1O` (stereo not drawn), the Activity turned out to be 70.8% in test [1]; 60.2% in test [2]; 79.9% in [3]; 72.3% in test [5]; 86.3% in test [6]; 34% in test [7]. The Activity is 25% in test [8] and 88.5% in test [9]. Also, the IC50 was found to be 50 µM in [4], 25 µM in [10] and 100 µM in test [11].
On to `COc1cccc2c1C(=O)c1c(O)c3c(c(O)c1C2=O)C[C@@](O)(C(=O)CO)C[C@@H]3O[C@H]1C[C@H](N)[C@H](O)[C@H](C)O1` [DOXORUBICIN HYDROCHLORIDE], for which the IC50 was 2.5 µM in test [4], 2.5 µM in [10] and 5 µM in test [11].
With `COc1cc(/C=C/C(=O)C2=C(/C=C/c3ccc(O)c(OC)c3)NC(=S)NC2c2ccc(N(C)C)cc2)ccc1O` (stereo not drawn), the Activity in test [1] was 59%; in test [2] it was 72%; in test [3] it was 72.1%; in test [5], 83%; in test [6] it was 89.5%; in test [7], 32.3%. Moreover, the Activity in test [8] turned out to be 30.2%; in test [9], 84%. Besides, the IC50 in test [4] is 25 µM; in test [10] it was 12.5 µM; in test [11], 12.5 µM.
`COc1cc(/C=C/C(=O)C2=C(/C=C/c3ccc(O)c(OC)c3)NC(=S)NC2c2ccc(C)cc2)ccc1O` (stereo not drawn): the Activity in test [1] worked out at 19.9%; in test [2], 43.2%; in test [3], 30%; in [5] it was 51%; in [6], 62%; in [7], 10.2%. Moreover, the values for the Activity in test [8] and in test [9] were 15.5% and 41%, respectively. The results for the IC50 in [4], in [10] and in [11] were 12.5 µM, 25 µM and 50 µM, respectively.
In the case of `COc1cc(/C=C/C(=O)C2=C(/C=C/c3ccc(O)c(OC)c3)NC(=O)NC2c2c(Cl)cccc2Cl)ccc1O` (stereo not drawn), the Activity in test [1] is 20%; in [2], 19.2%; in test [3] it was 33%; in test [5], 31.9%; in [6], 43.2%; in test [7], 11.2%. Besides, the Activity in [8] was 11.2%; in test [9], 44.2%. Further, the values for the 50% inhibitory concentration (IC50) in test [4], in [10] and in test [11] were 100 µM, 25 µM and 50 µM, respectively.
As for `COc1cc(/C=C/C(=O)C2=C(/C=C/c3ccc(O)c(OC)c3)NC(=O)NC2c2ccc(O)cc2)ccc1O` (stereo not drawn), the Activity in test [1] turned out to be 72%; in test [2] it was 75%; in test [3] it was 80.1%; in test [5], 84.6%; in [6], 90.3%; in [7], 33.3%. The Activity in test [8] was 25%; in test [9] it was 86.2%. The IC50 in [4] was 50 µM; in [10], 25 µM; in test [11], 100 µM.
For `COc1cc(/C=C/C(=O)C2=C(/C=C/c3ccc(O)c(OC)c3)NC(=O)NC2c2ccc(C)cc2)ccc1O` (stereo not drawn), the Activity in test [1] stood at 23.9%; in [2] it was 29.9%; in [3], 36.3%; in test [5], 38.2%; in test [6], 46%; in [7], 15.5%. Besides, the figures for the Activity in test [8] and in test [9] were 17.2% and 52.2%, respectively. The half-maximal inhibitory concentration (IC50) in test [4] came to 100 µM; in test [10], 100 µM; in test [11], 12.5 µM.
Take `COc1cc(/C=C/C(=O)C2=C(/C=C/c3ccc(O)c(OC)c3)NC(=S)NC2c2ccccc2Cl)ccc1O` (stereo not drawn): the Activity in test [1] was 21.2%; in [2], 43.2%; in [3], 39.2%; in test [5], 56.6%; in test [6] it was 60%; in test [7], 15.5%. Besides, the Activity in test [8] came out at 16.2%; in [9] it was 55.6%. For the same molecule, the values for the IC50 in [4], in [10] and in test [11] were 50 µM, 50 µM and 100 µM, respectively.
As for `COc1cc(/C=C/C(=O)C2=C(/C=C/c3ccc(O)c(OC)c3)NC(=S)NC2c2ccccc2)ccc1O` (stereo not drawn), the Activity in test [1] is 22%; in test [2], 26.5%; in [3] it was 36.6%; in [5], 38%; in [6], 48%; in [7], 16.6%. The Activity in [8] was found to be 15.5%; in test [9] it was 50.4%. Besides, the IC50 is 100 µM in [4], 25 µM in test [10] and 100 µM in [11].
Turning to `COc1cc(/C=C/C(=O)CC(=O)/C=C/c2ccc(O)c(OC)c2)ccc1O` [CURCUMIN], the Activity in test [1] was found to be 22.2%; in [2], 33.2%; in [3] it was 36.5%; in [5] it was 42.2%; in test [6], 50.2%; in test [7] it was 12.2%. The Activity is 6% in test [8] and 59.9% in test [9]. The IC50 in test [4] amounted to 100 µM; in test [10], 50 µM; in test [11], 50 µM.
Consider `COc1cc(/C=C/C(=O)C2=C(/C=C/c3ccc(O)c(OC)c3)NC(=O)NC2c2ccccc2)ccc1O` (stereo not drawn), for which the Activity in [1] amounted to 20%; in test [2], 26.4%; in [3] it was 31%; in test [5] it was 38.2%; in [6] it was 40.2%; in test [7] it was 10.5%. In addition, the Activity was 15.2% in test [8] and 50.2% in [9]. Further, the IC50 in test [4] came to 50 µM; in [10], 100 µM; in test [11], 25 µM.
For the molecule `COc1cc(/C=C/C(=O)C2=C(/C=C/c3ccc(O)c(OC)c3)NC(=S)NC2c2c(Cl)cccc2Cl)ccc1O` (stereo not drawn), the Activity in [1] came to 20.2%; in [2] it was 29%; in [3], 33.9%; in test [5], 43.2%; in test [6], 50.2%; in test [7] it was 15%. Further, the Activity in test [8] is 17.7%; in [9] it was 50%. Further, the concentration for half-maximal inhibition (IC50) in test [4] is 100 µM; in test [10], 100 µM; in test [11], 50 µM.
For `COc1cc(/C=C/C(=O)C2=C(/C=C/c3ccc(O)c(OC)c3)NC(=O)NC2c2ccccc2O)ccc1O` (stereo not drawn), the Activity in test [1] was 71%; in test [2], 73.6%; in test [3], 80.9%; in [5], 81%; in [6] it was 88.9%; in [7] it was 29.9%. Also, the Activity in [8] was 33.6%; in test [9], 88%. In addition, the IC50 is 100 µM in test [4], 50 µM in test [10] and 100 µM in [11].
Consider `COc1cc(/C=C/C(=O)C2=C(/C=C/c3ccc(O)c(OC)c3)NC(=O)NC2c2ccccc2Cl)ccc1O` (stereo not drawn), for which the Activity in [1] was determined as 23%; in [2] it was 40%; in [3] it was 38.7%; in [5], 46%; in test [6], 55.5%; in [7] it was 16.6%. Moreover, the results for the Activity in test [8] and in [9] were 20.2% and 56%, respectively. For the same molecule, the figures for the half-inhibitory concentration (IC50) in [4], in test [10] and in test [11] were 100 µM, 100 µM and 50 µM, respectively.
Turning to `COc1cc(/C=C/C(=O)C2=C(/C=C/c3ccc(O)c(OC)c3)NC(=O)NC2c2cccc([N+](=O)[O-])c2)ccc1O` (stereo not drawn), the Activity in test [1] came to 19.9%; in [2], 51.2%; in test [3] it was 33%; in test [5], 66.3%; in [6], 71%; in [7], 10.2%. For the same molecule, the Activity in [8] amounted to 17%; in [9], 48%. The figures for the IC50 in test [4], in test [10] and in test [11] were 25 µM, 100 µM and 50 µM, respectively.
